# Measurements taken from ChEMBL document CHEMBL2440012, “Design, synthesis and anticonvulsant properties of new N-Mannich bases derived from 3-phenylpyrrolidine-2,5-diones” (Bioorg Med Chem, 2013).
# Active and inactive are the calls of the source. The calls are words filed in the database; no cut-off is given here.
# Assays:
# Rattus norvegicus [1] = test: Anticonvulsant activity in po dosed albino Sprague-Dawley rat assessed as protection against subcutaneous pentylenetetrazole-induced convulsion; format: functional
# Rattus norvegicus [2] = test: Anticonvulsant activity in albino Sprague-Dawley rat assessed as protection against maximal electroshock-induced seizures at 30 mg/kg, po measured after 4 hrs; format: functional
# Procedure, shortened: (§1)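 Male Sprague-Dawley rats, four per group, dosed p.o. at 30 mg/kg in 0.5% methylcellulose/water suspension; MES test at 0.25, 0.5, 1, 2 and 4 h, motor impairment examined in parallel; number of rats out of four protected.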
# Rattus norvegicus [3] = test: Anticonvulsant activity in po dosed albino Sprague-Dawley rat assessed as protection against maximal electroshock-induced seizures; format: functional
# Mus musculus [4] = test: Toxicity in albino CF1 mouse assessed as myoclonic jerks at 300 mg/kg, ip measured after 0.5 hr by rotorod test; format: organism-based; parameters: dose 300 mg/kg, route intraperitoneal; conditions: in vivo
# Mus musculus [5] = test: Neurotoxicity in ip dosed albino CF1 mouse assessed as minimum motor impairment in half or more animals measured after 0.5 hrs by rotorod test; format: toxicity, organism-based; conditions: in vivo
# Procedure, shortened: (§2)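 Male CF-1 mice given ip suspension in 0.5% methylcellulose/water at 30, 100 and 300 mg/kg; MES, scPTZ (pentylenetetrazole 85 mg/kg sc, CD97 dose for clonic seizures ≥5 s) and rotarod (inability to hold balance 1 min in each of three trials) assessed at 0.5 and 4 h; value is minimum dose active in half or more animals.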
# Mus musculus [6] = test: Neurotoxicity in ip dosed albino CF1 mouse assessed as time to peak effect by rotorod test; format: toxicity, organism-based; conditions: in vivo
# Rattus norvegicus [7] = test: Anticonvulsant activity in albino Sprague-Dawley rat assessed as protection against maximal electroshock-induced seizures at 30 mg/kg, po measured after 0.25 hr; format: functional; procedure, shortened: as §1
# Rattus norvegicus [8] = test: Anticonvulsant activity in albino Sprague-Dawley rat assessed as protection against maximal electroshock-induced seizures at 30 mg/kg, po measured after 1 hr; format: functional; procedure, shortened: as §1
# Rattus norvegicus [9] = test: Protection index, ratio of TD50 for neurotoxicity in po dosed albino Sprague-Dawley rat by rotorod test to ED50 for anticonvulsant activity in po dosed albino Sprague-Dawley rat by scPTZ test; format: functional
# Procedure, shortened: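 Male Sprague-Dawley rats, compound suspended in 0.5% methylcellulose/water and given orally; tested at the time of peak effect. scPTZ: 70 mg/kg pentylenetetrazole sc; the end-point is clonic seizures lasting at least 5 s. Rotarod: motor impairment is failure to keep balance for 1 min in each of three trials. Groups of at least eight rats received several doses until at least three points fell within 10–90% effect. ED50, TD50 and 95% confidence intervals were derived by regression; PI = TD50/ED50.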
# Mus musculus [10] = test: Anticonvulsant activity in albino CF1 mouse assessed as assessed as protection against 6 Hz psychomotor seizure at 75 mg/kg, ip after 2 hrs by minimal clonic seizure test; format: functional; conditions: route intraperitoneal
# Procedure, shortened: (§3)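 Male CF-1 mice, groups of four, dosed ip in 0.5% methylcellulose/water suspension, then challenged by 6-Hz corneal stimulation at 32 mA (0.2 ms pulses, 3 s, constant current) at 0.25, 0.5, 1, 2 or 4 h; count of mice out of four protected from stunned posture/clonic seizure.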
# Mus musculus [11] = test: Anticonvulsant activity in albino CF1 mouse assessed as assessed as protection against 6 Hz psychomotor seizure at 75 mg/kg, ip after 0.25 hr by minimal clonic seizure test; format: functional; conditions: route intraperitoneal; procedure, shortened: as §3
# Rattus norvegicus [12] = test: Anticonvulsant activity against maximal electroshock-induced seizures in po dosed albino Sprague-Dawley rat assessed as time to peak effect; format: functional
# Rattus norvegicus [13] = test: Neurotoxicity in po dosed albino Sprague-Dawley rat assessed as time to peak effect by rotorod test; format: toxicity, organism-based; conditions: in vivo
# Rattus norvegicus [14] = test: Anticonvulsant activity in albino Sprague-Dawley rat assessed as protection against maximal electroshock-induced seizures at 30 mg/kg, po measured after 2 hrs; format: functional; procedure, shortened: as §1
# [15] = Neurotoxicity in ip dosed albino CF1 mouse by rotorod test; format: toxicity, organism-based; conditions: in vivo
# Mus musculus [16] = test: Anticonvulsant activity against 6 Hz psychomotor seizure in ip dosed albino CF1 mouse assessed as time to peak effect by minimal clonic seizure test; format: functional
# [17] = Neurotoxicity in po dosed albino Sprague-Dawley rat assessed as minimum motor impairment by rotorod test; format: toxicity, organism-based; conditions: in vivo
# Rattus norvegicus [18] = test: Protection index, ratio of TD50 for neurotoxicity in po dosed albino Sprague-Dawley rat by rotorod test to ED50 for anticonvulsant activity in po dosed albino Sprague-Dawley rat by MES test; format: functional
# Rattus norvegicus [19] = test: Anticonvulsant activity against […] subcutaneous pentylenetetrazole-induced convulsion in po dosed albino Sprague-Dawley rat assessed as time to peak effect; format: functional
# Mus musculus [20] = test: Anticonvulsant activity against 6 Hz psychomotor seizure in ip dosed albino CF1 mouse by minimal clonic seizure test; format: functional
# Mus musculus [21] = test: Neurotoxicity in albino CF1 mouse assessed as minimum motor impairment at 300 mg/kg, ip measured after 4 hrs by rotorod test; format: toxicity, organism-based; parameters: dose 300 mg/kg, route intraperitoneal; conditions: in vivo; procedure, shortened: as §2
# Mus musculus [22] = test: Anticonvulsant activity in albino CF1 mouse assessed as assessed as protection against 6 Hz psychomotor seizure at 75 mg/kg, ip after 4 hrs by minimal clonic seizure test; format: functional; conditions: route intraperitoneal; procedure, shortened: as §3
# Rattus norvegicus [23] = test: Anticonvulsant activity in albino Sprague-Dawley rat assessed as protection against maximal electroshock-induced seizures at 30 mg/kg, po measured after 0.5 hr; format: functional; procedure, shortened: as §1
# Mus musculus [24] = test: Anticonvulsant activity in albino CF1 mouse assessed as assessed as protection against 6 Hz psychomotor seizure at 75 mg/kg, ip after 0.5 hr by minimal clonic seizure test; format: functional; conditions: route intraperitoneal; procedure, shortened: as §3
# Mus musculus [25] = test: Protection index, ratio of TD50 for neurotoxicity in ip dosed albino CF1 mouse by rotorod test to ED50 for anticonvulsant activity in ip dosed albino CF1 mouse by 6 Hz psychomotor seizure test; format: functional
# Mus musculus [26] = test: Anticonvulsant activity in ip dosed albino CF1 mouse assessed as protection against maximal electroshock-induced seizures in half or more animals measured after 4 hrs; format: functional; conditions: read-out: MED; procedure, shortened: as §2
# Mus musculus [27] = test: Anticonvulsant activity in albino CF1 mouse assessed as protection against subcutaneous pentylenetetrazole-induced convulsion at 300 mg/kg, ip measured after 0.5 hrs; format: functional, organism-based; parameters: dose 300 mg/kg; procedure, shortened: as §2
# Mus musculus [28] = test: Anticonvulsant activity in ip dosed albino CF1 mouse assessed as protection against maximal electroshock-induced seizures in half or more animals measured after 0.5 hr; format: functional; conditions: read-out: MED; procedure, shortened: as §2
# Mus musculus [29] = test: Anticonvulsant activity in albino CF1 mouse assessed as assessed as protection against 6 Hz psychomotor seizure at 75 mg/kg, ip after 1 hr by minimal clonic seizure test; format: functional; conditions: route intraperitoneal; procedure, shortened: as §3
smiles,measurement,setting,value
O=C1CC(c2ccccc2Cl)C(=O)N1CN1CCC(Cc2ccccc2)CC1 (racemic),ED50,Rattus norvegicus [1],107 mg/kg
same,Activity,Rattus norvegicus [2],inactive
same,ED50,Rattus norvegicus [3],37.6 mg/kg
same,MED,Mus musculus [4],100 mg/kg
same,MED,Mus musculus [5],300 mg/kg
same,Time,Mus musculus [6],0.5 h
same,Activity,Rattus norvegicus [7],25%
same,Activity,Rattus norvegicus [8],75%
same,Ratio TD50/ED50,Rattus norvegicus [9],>4.68
same,Activity,Mus musculus [10],25%
same,Activity,Mus musculus [11],0%
same,Time,Rattus norvegicus [12],1 h
same,Time,Rattus norvegicus [13],1 h
same,Activity,Rattus norvegicus [14],25%
same,TD50,[15],275 mg/kg
same,Time,Mus musculus [16],0.5 h
same,TD50,[17],> 500 mg/kg
same,Ratio TD50/ED50,Rattus norvegicus [18],>13.28
same,Time,Rattus norvegicus [19],1 h
same,ED50,Mus musculus [20],84.6 mg/kg
same,Activity,Mus musculus [21],Non-toxic
same,Activity,Mus musculus [22],0%
same,Activity,Rattus norvegicus [23],75%
same,Activity,Mus musculus [24],75%
same,Ratio TD50/ED50,Mus musculus [25],3.26
same,minimal effective dose,Mus musculus [26],100 mg/kg
same,Activity,Mus musculus [27],inactive
same,minimal effective dose,Mus musculus [28],300 mg/kg
same,Activity,Mus musculus [29],0%
